Assay results as given in ChEMBL document CHEMBL3352496, “Design, synthesis and evaluation of novel triazole core based P-glycoprotein-mediated multidrug resistance reversal agents” (Bioorg Med Chem, 2014).
Structures can show the parent of a compound that is named as a salt.

Tests used:
[1] = Reversal of P-gp-mediated multidrug resistance in human K562/A02 cells assessed as reduction of adriamycin IC50 at 5 uM after 48 hrs by MTT assay; type: cell-based; conditions: K562/A02, 48 h
Procedure, shortened: (§1)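 MTT on K562/A02 cells exposed to a series of adriamycin concentrations, with or without modulator at 5 µM; 0.1% DMSO as solvent control. Reversal fold = adriamycin IC50 without modulator / IC50 with modulator.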

[2] = Resistance factor, ratio of adriamycin IC50 for human K562/A02 cells over-expressing Pgp to adriamycin IC50 for human K562/A02 cells over-expressing Pgp in presence of 5 uM compound; type: functional; procedure, shortened: as §1
[3] = Cytotoxicity against human K562/A02 cells at 5 uM after 48 hrs by MTT assay; type: cell-based; conditions: k562/a02, 48 h
Procedure, shortened: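 Adriamycin-selected K562/A02 cells given test compound alone at 5 µM for 48 h; cytotoxicity scored by MTT as intrinsic growth inhibition.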

[4] = Reversal of P-gp-mediated multidrug resistance in human K562/A02 cells assessed as reduction of adriamycin IC50 at 2.5 uM after 48 hrs by MTT assay; type: cell-based; conditions: K562/A02, 48 h
Procedure, shortened: (§2)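 K562/A02 (P-gp-overexpressing) cells given graded adriamycin plus modulator at 2.5, 1.25, 0.625, 0.31, 0.156, 0.078 or 0.04 µM; verapamil 2.5 µM as positive control; adriamycin IC50 by MTT. Reversal fold = IC50 without modulator / IC50 with modulator. Two to three experiments, mean ± SEM.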

[5] = Resistance factor, ratio of adriamycin IC50 for human K562/A02 cells over-expressing Pgp to adriamycin IC50 for human K562/A02 cells over-expressing Pgp in presence of 2.5 uM compound; type: functional; procedure, shortened: as §2
[6] = Reversal of P-gp-mediated multidrug resistance in human K562/A02 cells assessed as reduction of adriamycin IC50 at 5 uM incubated for 24 hrs prior to adriamycin treatment measured after 48 hrs by MTT assay; type: cell-based
Procedure, shortened: (§3)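 K562/A02 cells incubated 24 h with 5 µM modulator, verapamil or vehicle, then washed with growth medium. […] Reversal fold = IC50 without modulator / IC50 with modulator. Two to three experiments, mean ± SEM.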

[7] = Reversal of P-gp-mediated multidrug resistance in human K562/A02 cells assessed as reduction of adriamycin IC50 at 5 uM incubated for 24 hrs followed by adriamycin treatment post compound washout measured after 48 hrs by MTT assay; type: cell-based; procedure, shortened: as §3
[8] = Reversal of P-gp-mediated multidrug resistance in human K562/A02 cells assessed as reduction of adriamycin IC50 at 5 uM incubated for 24 hrs followed by adriamycin treatment 6 hrs post compound washout measured after 48 hrs by MTT assay; type: cell-based; procedure, shortened: as §3
[9] = Reversal of P-gp-mediated multidrug resistance in human K562/A02 cells assessed as reduction of adriamycin IC50 at 5 uM incubated for 24 hrs followed by adriamycin treatment 12 hrs post compound washout measured after 48 hrs by MTT assay; type: cell-based; procedure, shortened: as §3
[10] = Resistance factor, ratio of adriamycin IC50 for human K562/A02 cells over-expressing Pgp to adriamycin IC50 for human K562/A02 cells over-expressing Pgp in presence of 5 uM compound incubated for 24 hrs prior to adriamycin treatment; type: functional; procedure, shortened: as §3
[11] = Resistance factor, ratio of adriamycin IC50 for human K562/A02 cells over-expressing Pgp to adriamycin IC50 for human K562/A02 cells over-expressing Pgp in presence of 5 uM compound incubated for 24 hrs followed by adriamycin treatment post compound washout; type: functional; procedure, shortened: as §3
[12] = Cytotoxicity against human K562/A02 cells after 48 hrs by MTT assay; type: functional, cell-based; conditions: K562/A02, 48 h

SMILES: COc1cc2c(cc1OC)CN(CCn1cc(COc3ccccc3NC(=O)c3ccc(C)cc3)nn1)CC2
- IC50 [1]: 7.25 µM
- Ratio IC50 [2]: 7.5
- Activity [3]: < 10%

SMILES: COc1cc2c(cc1OC)CN(CCn1cc(COc3ccccc3NC(=O)c3cc(OC)c(OC)c(OC)c3)nn1)CC2
- IC50 [1]: 3.23 µM
- Ratio IC50 [2]: 16.8
- Activity [3]: < 10%

SMILES: COc1cc2c(cc1OC)CN(CCn1cc(COc3ccccc3NC(=O)c3ccc4ccccc4n3)nn1)CC2
- IC50 [1]: 5.21 µM
- Ratio IC50 [2]: 10.4
- Activity [3]: < 10%

SMILES: COc1ccc(C(=O)Nc2ccccc2OCc2cn(CCN3CCc4cc(OC)c(OC)cc4C3)nn2)cc1
- IC50 [1]: 6.25 µM
- Ratio IC50 [2]: 8.7
- Activity [3]: < 10%

SMILES: COc1cc2c(cc1OC)CN(CCn1cc(COc3ccccc3NC(=O)c3cccc(Cl)c3)nn1)CC2
- IC50 [1]: 11 µM
- Ratio IC50 [2]: 4.9
- Activity [3]: < 10%

SMILES: COc1cc2c(cc1OC)CN(CCn1cc(COc3ccccc3NC(=O)c3ccc(N(C)C)cc3)nn1)CC2
- IC50 [1]: 9.32 µM
- Ratio IC50 [2]: 5.8
- Activity [3]: < 10%

SMILES: COc1ccc(CCN(C)CCCC(C#N)(c2ccc(OC)c(OC)c2)C(C)C)cc1OC (stereo not given) [VERAPAMIL]
- IC50 [1]: 6.8 µM
- Ratio IC50 [2]: 8.7
- IC50 [4]: 15.9 µM
- Ratio IC50 [5]: 3.4
- IC50 [6]: 9.6 µM
- IC50 [7]: 40.8 µM
- IC50 [8]: > 80 µM
- IC50 [9]: > 80 µM
- Ratio IC50 [10]: 8.4
- Ratio IC50 [11]: 1.9

SMILES: COc1cc2c(cc1OC)CN(CCn1cc(COc3ccccc3NC(=O)c3cccc(C)c3)nn1)CC2
- IC50 [1]: 7.16 µM
- Ratio IC50 [2]: 7.6
- Activity [3]: < 10%

SMILES: COc1cc2c(cc1OC)CN(CCn1cc(COc3ccccc3NC(=O)c3ccc(Cl)cc3)nn1)CC2
- IC50 [1]: 5.21 µM
- Ratio IC50 [2]: 10.4
- Activity [3]: < 10%

SMILES: COc1cccc2c1C(=O)c1c(O)c3c(c(O)c1C2=O)C[C@@](O)(C(=O)CO)C[C@@H]3O[C@H]1C[C@H](N)[C@H](O)[C@H](C)O1 [DOXORUBICIN HYDROCHLORIDE]
- IC50 [12]: 54.2 µM
